Data on 27 molecules can be found in ChEMBL document CHEMBL3232881, “New orally active amino- and hydroxy-functionalized 11-azaartemisinins and their derivatives with high order of antimalarial activity against multidrug-resistant Plasmodium yoelii in Swiss mice” (2014).

Molecules are shown by their SMILES.

Common to all, as to format: functional
For test [1], the system named is Plasmodium yoelii. Nature of the test: Antimalarial activity against chloroquine, mefloquine and halofantrine-resistant Plasmodium yoelii infected in Swiss mouse assessed as suppression of parasitemia at 24 mg/kg, po for 4 days by microscopic analysis relative to control. In a few lines: (§1)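 Swiss mice of either sex infected ip on day 0 with 1 × 10⁶ parasitized RBCs of multidrug-resistant P. yoelii nigeriensis, five per dose. Oral dosing in groundnut oil (0.1 mL) once daily days 0–3. Parasitemia read by microscopy on day 4. % suppression = [(C − T)/C] × 100 against untreated controls; 100% means no parasites in 50 oil-immersion fields.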

The test system of test [2] is Plasmodium yoelii. Nature of the test: Antimalarial activity against chloroquine, mefloquine and halofantrine-resistant Plasmodium yoelii infected in Swiss mouse assessed as mouse survival at 24 mg/kg, po for 4 days measured on day 28 relative to control. An outline of the steps:
(§2)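 P. yoelii nigeriensis (chloroquine-, mefloquine-, halofantrine-resistant) given ip as 1 × 10⁶ parasitized RBCs on day 0 to Swiss mice of either sex, five per dose. Compound in groundnut oil, 0.1 mL, given orally once daily days 0–3. Blood smears checked through day 28. Mice surviving beyond day 28 counted as protected, reported as % of five. β-Arteether as positive control.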

In test [3] the test system is Plasmodium yoelii. The test can be described thus: Antimalarial activity against chloroquine, mefloquine and halofantrine-resistant Plasmodium yoelii infected in Swiss mouse assessed as suppression of parasitemia at 12 mg/kg, po for 4 days by microscopic analysis relative to control. An outline of the steps:
as §1

In test [4] the test system is Plasmodium yoelii. Nature of the test: Antimalarial activity against chloroquine, mefloquine and halofantrine-resistant Plasmodium yoelii infected in Swiss mouse assessed as suppression of parasitemia at 6 mg/kg, po for 4 days by microscopic analysis relative to control. An outline of the steps: as §1
For test [5], the system named is Plasmodium yoelii. Nature of the test: Antimalarial activity against chloroquine, mefloquine and halofantrine-resistant Plasmodium yoelii infected in Swiss mouse assessed as mouse survival at 6 mg/kg, po for 4 days measured on day 28 relative to control. In a few lines:
as §2

The test system of test [6] is Plasmodium yoelii. The test can be described thus: Ratio of compound to beta-arteether for antimalarial activity against chloroquine, mefloquine and halofantrine-resistant Plasmodium yoelii infected in Swiss mouse assessed as mouse survival.
Test [7] deals with Plasmodium yoelii. The test can be described thus: Antimalarial activity against chloroquine, mefloquine and halofantrine-resistant Plasmodium yoelii infected in Swiss mouse assessed as mouse survival at 12 mg/kg, po for 4 days measured on day 28 relative to control. An outline of the steps: as §2
Test [8] has as its system Plasmodium yoelii. Nature of the test: Antimalarial activity against chloroquine, mefloquine and halofantrine-resistant Plasmodium yoelii infected in Swiss mouse assessed as suppression of parasitemia at 48 mg/kg, po for 4 days by microscopic analysis relative to control. An outline of the steps:
as §1

In test [9] the test system is Plasmodium yoelii. The test can be described thus: Antimalarial activity against chloroquine, mefloquine and halofantrine-resistant Plasmodium yoelii infected in Swiss mouse assessed as mouse survival at 48 mg/kg, po for 4 days measured on day 28 relative to control. In a few lines: as §2

In the case of `C[C@@H]1CC[C@H]2[C@@H](C)C(=O)N(/N=C/c3ccccc3)[C@@H]3O[C@@]4(C)CC[C@@H]1[C@@]23OO4`, the Activity with Plasmodium yoelii [1] came to 100%; in the test with Plasmodium yoelii [2] it was 40%.
For the molecule `C[C@@H]1CC[C@H]2[C@@H](C)C(=O)N(/N=C/c3ccc(C(F)(F)F)cc3)[C@@H]3O[C@@]4(C)CC[C@@H]1[C@@]23OO4`, the Activity in the test with Plasmodium yoelii [3] turned out to be 100%; with Plasmodium yoelii [4], 99%; with Plasmodium yoelii [5] it was 0%; in the test on Plasmodium yoelii [1], 100%; with Plasmodium yoelii [2] it was 100%; with Plasmodium yoelii [7], 100%. Besides, the Ratio in the test with Plasmodium yoelii [6] turned out to be 4.
As for `C[C@@H]1CC[C@H]2[C@@H](C)C(=O)N(/N=C/c3ccc(F)cc3)[C@@H]3O[C@@]4(C)CC[C@@H]1[C@@]23OO4`, the Activity in the test with Plasmodium yoelii [1] amounted to 100%; with Plasmodium yoelii [2] it was 40%.
Take `C[C@@H]1CC[C@H]2[C@@H](C)C(=O)N(/N=C/c3ccc4c(c3)Cc3ccccc3-4)[C@@H]3O[C@@]4(C)CC[C@@H]1[C@@]23OO4`: the Activity in the test with Plasmodium yoelii [3] is given as 100%; with Plasmodium yoelii [4], 66%; in the test with Plasmodium yoelii [5] it was 0%; in the test with Plasmodium yoelii [1], 100%; in the test on Plasmodium yoelii [2] it was 100%; in the test on Plasmodium yoelii [7] it was 100%. Also, the Ratio in the test on Plasmodium yoelii [6] amounted to 4.
Turning to `C[C@@H]1CC[C@H]2[C@@H](C)C(=O)N(OCc3ccc(-c4ccccc4)cc3)[C@@H]3O[C@@]4(C)CC[C@@H]1[C@@]23OO4`, the Activity is reported as 100% in the test with Plasmodium yoelii [3], 100% in the test on Plasmodium yoelii [1], 100% in the test on Plasmodium yoelii [2] and 60% in the test on Plasmodium yoelii [7].
For `C[C@@H]1CC[C@H]2[C@@H](C)C(=O)N(NCc3ccc(C(F)(F)F)cc3)[C@@H]3O[C@@]4(C)CC[C@@H]1[C@@]23OO4`, the Activity worked out at 100% with Plasmodium yoelii [3], 100% with Plasmodium yoelii [1], 100% with Plasmodium yoelii [2] and 20% with Plasmodium yoelii [7].
On to `C[C@@H]1CC[C@H]2[C@@H](C)C(=O)N(NCc3ccc(-c4ccccc4)cc3)[C@@H]3O[C@@]4(C)CC[C@@H]1[C@@]23OO4`, for which the Activity in the test on Plasmodium yoelii [3] is reported as 100%; in the test on Plasmodium yoelii [4] it was 100%; with Plasmodium yoelii [5], 20%; in the test on Plasmodium yoelii [1] it was 100%; with Plasmodium yoelii [2], 100%; in the test on Plasmodium yoelii [7] it was 100%. Also, in the test on Plasmodium yoelii [6], the Ratio amounted to 4.
On to `C[C@@H]1CC[C@H]2[C@@H](C)C(=O)N(NCc3ccc(F)cc3)[C@@H]3O[C@@]4(C)CC[C@@H]1[C@@]23OO4`, for which the Activity was 100% with Plasmodium yoelii [3], 100% in the test with Plasmodium yoelii [1], 100% in the test with Plasmodium yoelii [2] and 20% with Plasmodium yoelii [7].
For the molecule `Cc1ccc(CNN2C(=O)[C@H](C)[C@@H]3CC[C@@H](C)[C@@H]4CC[C@@]5(C)OO[C@]43[C@H]2O5)cc1`, the Activity in the test with Plasmodium yoelii [3] was determined as 74%; in the test with Plasmodium yoelii [1] it was 100%; with Plasmodium yoelii [2], 60%; in the test on Plasmodium yoelii [7], 0%.
The like results for `C[C@@H]1CC[C@H]2[C@@H](C)C(=O)N(NCc3ccccc3)[C@@H]3O[C@@]4(C)CC[C@@H]1[C@@]23OO4` were, in that order, 100%, 100%, 100% and 0%.
For the molecule `C[C@@H]1CC[C@H]2[C@@H](C)C(=O)N(/N=C/c3ccc(-c4ccccc4)cc3)[C@@H]3O[C@@]4(C)CC[C@@H]1[C@@]23OO4`, the Activity is listed as 100% with Plasmodium yoelii [3]; 100% with Plasmodium yoelii [4]; 80% in the test on Plasmodium yoelii [5]; 100% with Plasmodium yoelii [1]; 100% with Plasmodium yoelii [2]; 100% in the test on Plasmodium yoelii [7]. Besides, in the test on Plasmodium yoelii [6], the Ratio stood at 4.
As to `C[C@@H]1CC[C@H]2[C@@H](C)C(=O)N(OCc3ccccc3)[C@@H]3O[C@@]4(C)CC[C@@H]1[C@@]23OO4`, the Activity with Plasmodium yoelii [3] amounted to 100%; in the test on Plasmodium yoelii [1], 100%; in the test on Plasmodium yoelii [2], 100%; with Plasmodium yoelii [7], 80%.
Consider `Cc1ccc(/C=N/N2C(=O)[C@H](C)[C@@H]3CC[C@@H](C)[C@@H]4CC[C@@]5(C)OO[C@]43[C@H]2O5)cc1`, for which the Activity in the test on Plasmodium yoelii [3] was found to be 100%; with Plasmodium yoelii [4], 66%; in the test on Plasmodium yoelii [5], 0%; in the test on Plasmodium yoelii [1] it was 100%; in the test on Plasmodium yoelii [2], 100%; in the test on Plasmodium yoelii [7], 100%. For the same molecule, the Ratio in the test with Plasmodium yoelii [6] is listed as 4.
Take `C[C@@H]1CC[C@H]2[C@@H](C)C(=O)N(NCc3ccc4c(c3)Cc3ccccc3-4)[C@@H]3O[C@@]4(C)CC[C@@H]1[C@@]23OO4`: the Activity with Plasmodium yoelii [3] worked out at 100%; in the test on Plasmodium yoelii [1] it was 100%; with Plasmodium yoelii [2] it was 100%; with Plasmodium yoelii [7], 40%.
With `C[C@@H]1CC[C@H]2[C@@H](C)C(=O)N(O)[C@@H]3O[C@@]4(C)CC[C@@H]1[C@@]23OO4`, the Activity in the test on Plasmodium yoelii [1] was 54%; with Plasmodium yoelii [2] it was 0%.
On the same counts, the results for `C[C@@H]1CC[C@H]2[C@@H](C)C(=O)N(N)[C@@H]3O[C@@]4(C)CC[C@@H]1[C@@]23OO4` are 100% and 40%.
On the same counts, the results for `C[C@@H]1CC[C@H]2[C@@H](C)C(=O)N(NC(=O)CC34CC5CC(CC(C5)C3)C4)[C@@H]3O[C@@]4(C)CC[C@@H]1[C@@]23OO4` are 100% and 60%.
Regarding `C[C@@H]1CC[C@H]2[C@@H](C)C(=O)N(NC(=O)c3ccc(Br)cc3)[C@@H]3O[C@@]4(C)CC[C@@H]1[C@@]23OO4`, the Activity amounted to 100% in the test on Plasmodium yoelii [3], 100% with Plasmodium yoelii [1], 100% with Plasmodium yoelii [2] and 0% in the test on Plasmodium yoelii [7].
`C[C@@H]1CC[C@H]2[C@@H](C)C(=O)N(NC(=O)c3ccccc3)[C@@H]3O[C@@]4(C)CC[C@@H]1[C@@]23OO4`: the Activity was found to be 62% with Plasmodium yoelii [3], 100% in the test on Plasmodium yoelii [1], 100% with Plasmodium yoelii [2] and 0% in the test on Plasmodium yoelii [7].
In the case of `C[C@@H]1CC[C@H]2[C@@H](C)C(=O)N(/N=C/c3ccc(Cl)cc3)[C@@H]3O[C@@]4(C)CC[C@@H]1[C@@]23OO4`, the Activity in the test on Plasmodium yoelii [1] was 100%; in the test with Plasmodium yoelii [2], 20%.
Turning to `C[C@@H]1CC[C@H]2[C@@H](C)C(=O)N(NCc3ccc(Cl)cc3)[C@@H]3O[C@@]4(C)CC[C@@H]1[C@@]23OO4`, the Activity in the test with Plasmodium yoelii [3] was determined as 100%; with Plasmodium yoelii [1] it was 100%; in the test with Plasmodium yoelii [2], 100%; in the test on Plasmodium yoelii [7], 80%.
Take `C[C@@H]1CC[C@H]2[C@@H](C)C(=O)N(NC(=O)c3ccc(-c4ccccc4)cc3)[C@@H]3O[C@@]4(C)CC[C@@H]1[C@@]23OO4`: the Activity in the test with Plasmodium yoelii [3] is recorded as 100%; with Plasmodium yoelii [4], 94%; in the test with Plasmodium yoelii [5], 0%; with Plasmodium yoelii [1], 100%; in the test on Plasmodium yoelii [2], 100%; in the test on Plasmodium yoelii [7] it was 100%. Also, in the test on Plasmodium yoelii [6], the Ratio is given as 4.
With `C[C@@H]1CC[C@H]2[C@@H](C)C(=O)N(OCc3ccccc3F)[C@@H]3O[C@@]4(C)CC[C@@H]1[C@@]23OO4`, the Activity in the test on Plasmodium yoelii [3] was 89%; in the test on Plasmodium yoelii [1] it was 100%; in the test with Plasmodium yoelii [2], 100%; in the test on Plasmodium yoelii [7], 0%.
`C[C@@H]1CC[C@H]2[C@@H](C)C(=O)N(NC(=O)C3c4ccccc4-c4ccccc43)[C@@H]3O[C@@]4(C)CC[C@@H]1[C@@]23OO4`: the values for the Activity with Plasmodium yoelii [1] and in the test with Plasmodium yoelii [2] were 100% and 60%, respectively.
For the molecule `CCO[C@H]1O[C@@H]2O[C@@]3(C)CC[C@H]4[C@H](C)CC[C@@H]([C@H]1C)[C@@]24OO3` [ARTEMOTIL], the Activity in the test on Plasmodium yoelii [8] was found to be 100%; in the test with Plasmodium yoelii [1], 100%; with Plasmodium yoelii [2], 20%; with Plasmodium yoelii [9] it was 100%.
`C[C@@H]1CC[C@H]2[C@@H](C)C(=O)N(NC(=O)C34CC5CC(CC(C5)C3)C4)[C@@H]3O[C@@]4(C)CC[C@@H]1[C@@]23OO4`: the values for the Activity in the test with Plasmodium yoelii [1] and in the test with Plasmodium yoelii [2] were 100% and 60%, respectively.
On to `C[C@@H]1CC[C@H]2[C@@H](C)C(=O)N(NC(=O)c3ccc(C(F)(F)F)cc3)[C@@H]3O[C@@]4(C)CC[C@@H]1[C@@]23OO4`, for which the Activity amounted to 100% in the test with Plasmodium yoelii [3], 100% in the test with Plasmodium yoelii [1], 100% in the test on Plasmodium yoelii [2] and 20% in the test with Plasmodium yoelii [7].
